Tests used:
CYP6P4 = biological target: T1, CYP6P4 (Anopheles gambiae, UniProt Q7QCY8)
T1 sequence (Q7QCY8 1-506): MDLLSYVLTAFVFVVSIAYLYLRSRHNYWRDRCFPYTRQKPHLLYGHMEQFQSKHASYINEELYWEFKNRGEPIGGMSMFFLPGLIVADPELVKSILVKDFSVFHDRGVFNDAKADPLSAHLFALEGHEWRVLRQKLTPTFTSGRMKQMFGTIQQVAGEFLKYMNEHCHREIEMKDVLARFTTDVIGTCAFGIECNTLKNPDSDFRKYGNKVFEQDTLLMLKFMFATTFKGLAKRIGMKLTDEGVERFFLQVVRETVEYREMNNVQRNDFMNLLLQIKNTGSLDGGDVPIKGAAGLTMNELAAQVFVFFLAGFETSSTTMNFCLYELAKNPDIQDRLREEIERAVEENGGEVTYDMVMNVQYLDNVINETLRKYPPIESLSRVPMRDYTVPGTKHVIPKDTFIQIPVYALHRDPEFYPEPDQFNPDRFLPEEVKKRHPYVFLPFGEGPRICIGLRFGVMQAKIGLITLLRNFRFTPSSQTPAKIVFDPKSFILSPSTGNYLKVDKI
T1 sequence (Q86QH5 1-679 partner): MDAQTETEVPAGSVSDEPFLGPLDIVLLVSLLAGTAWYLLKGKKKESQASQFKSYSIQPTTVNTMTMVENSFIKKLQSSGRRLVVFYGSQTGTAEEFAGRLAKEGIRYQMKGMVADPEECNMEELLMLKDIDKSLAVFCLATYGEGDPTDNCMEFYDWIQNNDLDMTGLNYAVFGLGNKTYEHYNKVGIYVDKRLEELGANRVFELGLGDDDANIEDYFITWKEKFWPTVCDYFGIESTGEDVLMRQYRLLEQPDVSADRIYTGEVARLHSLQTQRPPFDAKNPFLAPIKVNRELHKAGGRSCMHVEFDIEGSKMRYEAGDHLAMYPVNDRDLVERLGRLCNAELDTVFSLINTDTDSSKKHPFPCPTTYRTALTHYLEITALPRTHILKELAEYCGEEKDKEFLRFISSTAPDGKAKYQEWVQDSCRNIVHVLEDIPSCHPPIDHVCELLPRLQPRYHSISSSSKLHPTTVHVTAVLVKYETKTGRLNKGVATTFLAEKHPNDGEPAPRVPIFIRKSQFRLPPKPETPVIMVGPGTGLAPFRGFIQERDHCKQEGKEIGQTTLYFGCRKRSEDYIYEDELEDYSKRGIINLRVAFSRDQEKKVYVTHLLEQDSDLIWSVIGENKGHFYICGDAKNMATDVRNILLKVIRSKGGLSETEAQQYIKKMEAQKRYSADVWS
T1 sequence (Q86QH4 1-128 partner): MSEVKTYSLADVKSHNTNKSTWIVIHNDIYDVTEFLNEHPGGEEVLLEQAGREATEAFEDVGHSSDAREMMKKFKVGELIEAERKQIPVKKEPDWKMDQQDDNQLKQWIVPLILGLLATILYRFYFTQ

CYP6P3 = biological target: T2, CYP6P3 (Anopheles gambiae, UniProt Q8T632); test: biochemical
T2 sequence (Q8T632 1-509): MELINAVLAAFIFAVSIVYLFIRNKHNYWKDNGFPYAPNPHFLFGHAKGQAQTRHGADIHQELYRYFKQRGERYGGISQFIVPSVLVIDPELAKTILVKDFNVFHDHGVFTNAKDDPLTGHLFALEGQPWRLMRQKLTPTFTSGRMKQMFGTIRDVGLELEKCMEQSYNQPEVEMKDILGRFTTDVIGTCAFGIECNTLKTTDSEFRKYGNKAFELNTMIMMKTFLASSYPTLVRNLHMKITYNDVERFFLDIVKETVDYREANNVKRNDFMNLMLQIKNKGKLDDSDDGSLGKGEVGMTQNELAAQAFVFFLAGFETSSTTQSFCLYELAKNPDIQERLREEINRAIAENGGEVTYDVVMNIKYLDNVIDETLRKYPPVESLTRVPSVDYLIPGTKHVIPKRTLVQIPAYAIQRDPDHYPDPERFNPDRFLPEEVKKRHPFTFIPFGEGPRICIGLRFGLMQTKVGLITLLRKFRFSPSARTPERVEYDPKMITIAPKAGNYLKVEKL
T2 sequence (Q86QH5 1-679 partner): T1 sequence (Q86QH5 1-679 partner)
T2 sequence (Q86QH4 1-128 partner): T1 sequence (Q86QH4 1-128 partner)

[1] = tested on: all mosquito P450s of the panel apart from CYP6Z2 (CYP6M2, CYP6P2, CYP6P3, CYP6P4, CYP9J5); test: in vitro; settings: Anopheles gambiae
CYP6P family and CYP6Z2 = settings: Anopheles gambiae, pH 7.4
[2] = tested on: An. gambiae Kisumu strain; test: Glass tube assay, ovary development of adult females, Kisumu strain; assay type: in vivo, Anopheles gambiae
Procedure, shortened: (§1)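 Borosilicate glass tubes were coated with PPF at 0.55, 2.75 or 5.5 mg/m2, with an acetone-only tube as control, and used the day they were made. Per concentration, two groups of fifteen 5–7-day-old females (n = 30) were acclimated 60 min, then exposed 3 min. They were held 24 h on 10% sucrose, then five days in the insectary. Ovaries were dissected and scored normal or abnormal.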

[3] = tested on: An. gambiae Tiassalé strain; test: Glass tube assay, ovary development of adult females, Tiassalé strain; assay type: in vivo, Anopheles gambiae
Procedure, shortened: as §1

[4] = tested on: all mosquito P450s of the panel except CYP6Z2 and CYP6P2 (CYP6M2, CYP6P3, CYP6P4, CYP9J5); test: in vitro; settings: Anopheles gambiae
[5] = 3 min exposure, half of 5.5 mg/m^2

Compound | Inhibition ratio (%): reduction of PPF depletion caused by PBO (CYP6P4) [%] | IC50 (CYP6P3) [µM] | strength of inhibition relative to PPF (mosquito P450s) | IC50 ([1]; pH 7.4, IC50 of DEF activity) [µM] | IC50 ([1]; pH 7.4, category of inhibition of DEF activity) [µM] | % PPF depletion + PBO (CYP6P4; Anopheles gambiae, pH 7.4) [%] | % PPF depletion −PBO (CYP6P4; Anopheles gambiae, pH 7.4) [%] | PPF depletion (CYP6P family and CYP6Z2) | mosquitoes sterilized ([2]; 3 min exposure to 5.5 mg/m^2) | mosquitoes sterilized [2, 5] [%] | mosquitoes sterilized ([3]; 3 min exposure to 5.5 mg/m^2) [%] | impact on ovary development [3, 5] | IC50 ([4]; pH 7.4, IC50 of DEF activity) [µM] | IC50 ([4]; pH 7.4, category of inhibition of DEF metabolism) [µM]
CCCCOCCOCCOCc1cc2c(cc1CCC)OCO2 [PBO, piperonyl butoxide] | 94.6 |  |  |  |  |  |  |  |  |  |  |  |  | 
CC1(C)C(C=C(Cl)Cl)C1C(=O)OCc1cccc(Oc2ccccc2)c1 (mixture of isomers) [Permethrin, 3-phenoxybenzyl (1R,S)-cis,trans-3-(2,2-dichlorovinyl)-2,2-dimethylcyclopropanecarboxylate] |  | 6.77 | 2–3 fold | 1 to 10 | 1 to 10 |  |  |  |  |  |  |  |  | 
CC(COc1ccc(Oc2ccccc2)cc1)Oc1ccccn1 (stereo not drawn) [PPF, pyriproxyfen] |  | 15.8 |  |  |  | 4.44 ± 1.99 | 81.63 ± 0.63 | 58–100% | completely sterilized | 76 | 75 | no impact | > 10 | > 10

— paper PMC6399515 (Insect Biochemistry and Molecular Biology, 2016)
